Test results as given in ChEMBL document CHEMBL2380307, “Discovery of diarylurea P2Y(1) antagonists with improved aqueous solubility” (Bioorg Med Chem Lett, 2013).

Key:
[1] = Lipophilicity, log P of the compound by RP-HPLC analysis; format: physicochemical
[2] = Oral bioavailability in rat at 1 mg/kg; format: ADME, organism-based; conditions: in vivo
How it was run: (§1)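 Rat PK. Dosing was either 1 mg/kg IV/PO in 10% DMAC/10% EtOH/10% cremophor/70% H2O, or 1 mg/kg IV in 10% EtOH/10% cremophor/80% H2O, or 2 mg/kg IV with 5 mg/kg PO in 10% EtOH/10% cremophor/80% H2O. Read-outs: CL, Vss, t1/2, F.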

Rattus norvegicus = experiment: Volume of distribution at steady state in rat at 1 mg/kg, iv and po; format: ADME, organism-based; design: dose 1 mg/kg, route oral; conditions: in vivo
How it was run: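 Rats dosed at 1 mg/kg by both IV and PO routes in 10% DMAC/10% EtOH/10% cremophor/70% H2O. Steady-state volume of distribution was derived from the IV plasma profile.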

[3] = Half life in rat at 1 mg/kg, iv and po; format: ADME, organism-based; design: dose 1 mg/kg, route oral; conditions: in vivo; how it was run: as §1
[4] = Permeability from apical to basolateral side of human Caco2 cells; format: ADME, cell-based; conditions: Caco-2, read-out: permeability
[5] = (§2) Metabolic stability in rat liver microsomes assessed as compound remaining after 10 mins; format: ADME, Microsome; conditions: liver microsomes, read-out: Stability
How it was run: (§3)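 Liver microsomes incubated for 10 min; read-out is percentage of parent remaining.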

[6] = (§4) Metabolic stability in human liver microsome assessed as compound remaining after 10 mins; format: ADME, microsomes; conditions: liver microsomes, read-out: Stability
Liver microsomes [7] = experiment: as §4; format: ADME; conditions: microsomes, 10 min
Liver microsomes [8] = experiment: as §2; format: ADME, Microsome; conditions: microsomes, 10 min; how it was run: as §3
[9] = Half life in rat at 2 mg/kg, iv and 5 mg/kg, po; format: ADME, organism-based; conditions: in vivo; how it was run: as §1
[10] = Oral bioavailability in rat at 5 mg/kg; format: ADME, organism-based; conditions: in vivo; how it was run: as §1
[11] = Volume of distribution at steady state in rat at 2 mg/kg, iv and 5 mg/kg, po; format: ADME, organism-based; conditions: in vivo, read-out: Vdss
How it was run: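 Rats given 2 mg/kg IV and 5 mg/kg PO in 10% EtOH/10% cremophor/80% H2O. Vss was obtained from the IV pharmacokinetic profile.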

[12] = Clearance in rat at 2 mg/kg, iv and 5 mg/kg, po; format: ADME, organism-based; conditions: in vivo; how it was run: as §1
Plasma [13] = experiment: Plasma concentration in rat at 1 mg/kg, iv followed by administered 25 mg/kg/hr of sustaining dose; format: ADME, organism-based; conditions: in vivo
How it was run: (§5)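 Rats pretreated IV with a loading dose plus sustaining infusion (1 + 2.5, 1 + 5, 1 + 10 or 1 + 25 mg/kg + mg/kg/h). Arterial thrombosis was induced with FeCl2, and thrombus weight was measured; plasma concentrations were measured at each dose. n=6–8 per dose. Vehicle controls received 10% DMA/90% 5% dextrose IV.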

Plasma [14] = experiment: Plasma concentration in rat at 1 mg/kg, iv followed by administered 10 mg/kg/hr of sustaining dose; format: ADME, organism-based; conditions: in vivo; how it was run: as §5
Plasma [15] = experiment: Plasma concentration in rat at 1 mg/kg, iv followed by administered 5 mg/kg/hr of sustaining dose; format: ADME, organism-based; conditions: in vivo; how it was run: as §5
Plasma [16] = experiment: Plasma concentration in rat at 1 mg/kg, iv followed by administered […] of sustaining dose; format: ADME, organism-based; conditions: in vivo
Plasma [17] = experiment: Plasma concentration in rabbit cuticle bleeding model at 15 mg/kg, iv followed by administered 23.4 mg/kg/hr of sustaining dose; format: ADME, organism-based, Oryctolagus cuniculus; conditions: in vivo
How it was run: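 Rabbit cuticle bleeding model with IV loading dose plus sustaining infusion (15 or 9 mg/kg + 23.4 mg/kg/h). Measured ex vivo platelet aggregation blockade, cuticle bleeding time, average plasma concentration and blood pressure.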

[18] = Half life in rat at 1 mg/kg, iv; format: ADME, organism-based; design: dose 1 mg/kg, route intravenous; conditions: in vivo; how it was run: as §1
[19] = Clearance in rat at 1 mg/kg, iv; format: ADME, organism-based; design: dose 1 mg/kg, route intravenous; conditions: in vivo; how it was run: as §1
[20] = Volume of distribution at steady state in rat at 1 mg/kg, iv; format: ADME, organism-based; design: dose 1 mg/kg, route intravenous; conditions: in vivo, read-out: Vdss
How it was run: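 Rat PK: single 1 mg/kg IV dose in 10% EtOH/10% cremophor/80% H2O. Vss was derived from plasma concentration–time data.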

With CC(C)(C)c1ccccc1Oc1ncccc1NC(=O)Nc1ccc(C2(CO)CC2)cc1 the logP [1] was 4.6.

CC(C)(C)c1ccccc1Oc1ncccc1NC(=O)Nc1ccc(OC(F)(F)F)cc1 gave a logP [1] of 5.7, a bioavailability [2] of 7% and a Vdss (Rattus norvegicus) of 5.6 L/kg. The half-life [3] was 15 h, the Papp A→B [4] was 2.1 ×10⁻⁶ cm/s and the remaining at 10 min [5] was 86%.

CN(C)Cc1ccc(-c2ccc(NC(=O)Nc3cccnc3Oc3ccccc3C(C)(C)C)c(F)c2)cc1 showed a logP [1] of 5.4.

Compound CN(C)CC(C)(C)COc1ccc(NC(=O)Nc2cccnc2Oc2ccccc2[Si](C)(C)C)cc1 has a logP [1] of 4.7 and a remaining at 10 min [6] of 29%.

With CN(C)CC(C)(C)COc1ccc(NC(=O)Nc2cccnc2Oc2ccccc2C(C)(C)C)c(F)c1 the logP [1] was 5.2, the Stability (Liver microsomes [7]) was “Unstable” and the Stability (Liver microsomes [8]) was “Unstable”.

Work on CN(C)Cc1cccc(-c2ccc(NC(=O)Nc3cccnc3Oc3ccccc3C(C)(C)C)c(F)c2)c1 yielded a logP [1] of 5.5.

With CC(C)(C)c1ccccc1Oc1ncccc1NC(=O)Nc1ccc(N2CCN(Cc3ccccc3)CC2)cc1 the logP [1] was 5.8.

Work on CC(C)(C)c1ccccc1Oc1ncccc1NC(=O)Nc1ccc(C2(CN3CCCC3)CC2)cc1 yielded a logP [1] of 3.7.

Work on CC(C)(C)c1ccccc1Oc1ncccc1NC(=O)Nc1ccc(OCC2CCN(Cc3ccccc3)CC2)cc1F yielded a logP [1] of 5.8.

For CN(C)Cc1ccc(NC(=O)Nc2cccnc2Oc2ccccc2C(C)(C)C)c(F)c1, the logP [1] was 4.2.

Work on CC(C)(C)c1ccccc1Oc1ncccc1NC(=O)Nc1ccc(N2CCNCC2)cc1 yielded a logP [1] of 3.2.

CC(C)CN1CCC(COc2ccc(NC(=O)Nc3cccnc3Oc3ccccc3C(C)(C)C)cc2)CC1 gave a logP [1] of 4.5.

Compound COC(=O)C1(c2ccc(NC(=O)Nc3cccnc3Oc3ccccc3C(C)(C)C)cc2)CC1 has a logP [1] of 5.1.

Work on CC(C)(C)c1ccccc1Oc1ncccc1NC(=O)Nc1ccc(N2CCOCC2)cc1F yielded a logP [1] of 4.5.

Work on CC(C)CN1CCC(COc2ccc(NC(=O)Nc3cccnc3Oc3ccccc3C(C)(C)C)c(F)c2)CC1 yielded a logP [1] of 5.2, a half-life [9] of 3.4 h and a bioavailability [10] of 40%. It also gave a Vd [11] of 5 L/kg, a clearance [12] of 22 mL/min/kg and a Papp A→B [4] of 1.6 ×10⁻⁶ cm/s. It also gave a remaining at 10 min [5] of 67%.

For CC(C)(C)c1ccccc1Oc1ncccc1NC(=O)Nc1ccc(N2CCCCC2)cc1, the logP [1] was 5.5.

For CC(C)(C)c1ccccc1Oc1ncccc1NC(=O)Nc1ccc(-c2ccccc2CO)cc1F, the logP [1] was 5.5.

In the case of CN(C)CC(C)(C)COc1ccc(NC(=O)Nc2cccnc2Oc2ccccc2C(C)(C)C)cc1, the logP [1] was 5.1, the remaining at 10 min [6] was 12% and the Stability (Liver microsomes [8]) was “Unstable”.

CC(C)CCN1CCC(COc2ccc(NC(=O)Nc3cccnc3Oc3ccccc3C(C)(C)C)c(F)c2)CC1 showed a logP [1] of 5.5.

In the case of CC(C)N1CCC(COc2ccc(NC(=O)Nc3cccnc3Oc3ccccc3C(C)(C)C)c(F)c2)CC1, the logP [1] was 3.8.

With COCC1(c2ccc(NC(=O)Nc3cccnc3Oc3ccccc3C(C)(C)C)cc2)CC1 the logP [1] was 5.2.

CN1CCN(c2ccc(NC(=O)Nc3cccnc3Oc3ccccc3C(C)(C)C)cc2)CC1 gave a logP [1] of 3.9.

CN(C)Cc1ccccc1-c1ccc(NC(=O)Nc2cccnc2Oc2ccccc2C(C)(C)C)c(F)c1 showed a logP [1] of 5.3, a concentration (Plasma [13]) of 13.7 µM and a concentration (Plasma [14]) of 8.5 µM. The concentration (Plasma [15]) was 3.6 µM, the concentration (Plasma [16]) was 1.3 µM and the concentration (Plasma [17]) was 5 µM. The Stability (Liver microsomes [7]) was “Unstable”, the half-life [18] was 1.5 h and the clearance [19] was 158 mL/min/kg. For the same compound, the Vd [20] was 8.7 L/kg and the remaining at 10 min [5] was 24%.
